Experimental data from different studies.
Protocols differ between the studies behind these lines.
NPSR1: Neuropeptide S receptor (NPSR1, Homo sapiens, UniProt Q6W5P4)
GRM3: Metabotropic glutamate receptor 3 (GRM3, Homo sapiens, UniProt Q14832)
TPR: Trypanothione reductase (TPR, Trypanosoma cruzi, UniProt P28593)
PTPN12: Tyrosine-protein phosphatase non-receptor type 12 (PTPN12, Homo sapiens, UniProt Q05209)
Dual specificity calcium/calmodulin-dependent 3',5'-cyclic nucleotide phosphodiesterase 1B: Dual specificity calcium/calmodulin-dependent 3',5'-cyclic nucleotide phosphodiesterase 1B (Homo sapiens, UniProt Q01064)
Fructose-1,6-bisphosphatase 1: Fructose-1,6-bisphosphatase 1 (Mus musculus, UniProt Q9QXD6)
SLC6A2: Sodium-dependent noradrenaline transporter (SLC6A2, Homo sapiens, UniProt P23975)
Aldo-keto reductase family 1 member A1: Aldo-keto reductase family 1 member A1 (Rattus norvegicus, UniProt P51635)

The IC50 of N=c1c2c(ncn1-c1ccccc1)Oc1ccc3ccccc3c1C2c1ccc2c(c1)OCCO2 (stereo not drawn) is reported as 3.07 µM (NPSR1; cAMP; antagonist; TR-FRET).
With COc1ccc2c(Oc3ccc4c(C(=O)Nc5ccccc5N)cccc4c3)ccnc2c1 the IC50 was over 0.5 µM (Fibroblast growth factor receptor 1 (FGFR1, Homo sapiens, UniProt P11362); enzyme activity; inhibitor).
With OC[C@@H]1[C@@H](O)[C@H](O)[C@@H](O)[C@@H]2O[C@H]12 the IC50 was 0.37 µM (bglA (Thermotoga maritima, UniProt Q08638); enzyme activity; inhibitor; pH 6.8; with preincubation).
COc1ccc(-c2cc(C(N)=O)ncc2OCc2ccc(OC)nc2)c(F)c1 gave an IC50 of over 10 µM (GRM3; ion flux; antagonist).
With OC(c1ccccc1)c1ccccc1 the IC50 was over 100 µM (TPR; enzyme activity; inhibitor; absorbance).
With O=C1c2ccccc2-c2cccc3cccc1c23 the IC50 was over 150 µM (PTPN12; enzyme activity; inhibitor).
COc1cccc(C2c3c(ncn(-c4cccc(C)c4)c3=N)Oc3ccc4ccccc4c32)c1 (stereo not drawn) gave an IC50 of 4.38 µM (NPSR1; calcium signal; antagonist).
ClCCOC(c1ccccc1)c1ccccc1 gave an IC50 of 82.9 µM (TPR; enzyme activity; inhibitor; absorbance).
Cc1ccc(OCC(O)Cn2c(=N)n(CCN3CCCCC3)c3ccccc32)cc1 (stereo not drawn) has an IC50 of at most 10 µM (TPR; enzyme activity; inhibitor).
For C=CC(=O)Nc1cc(Nc2nccc(Nc3cc(Cl)c(F)cc3C(C)(C)O)n2)c(OC)cc1N1CC[C@@H](N(C)C)C1, the IC50 was 1.03 µM (MAP kinase-interacting serine/threonine-protein kinase 2 (MKNK2, Homo sapiens, UniProt Q9HBH9); enzyme activity; inhibitor; with preincubation).
For N=c1n(CCN2CCCCC2)c2ccccc2n1CC(O)c1ccc(Cl)c(Cl)c1 (stereo not drawn), the IC50 was at most 10 µM (TPR; enzyme activity; inhibitor).
The IC50 of NC(=O)c1cccc(-c2cccc(OC(=O)NC3CCCCC3)c2)c1 is reported as 0.072 µM (Cocaine esterase (CES2, Homo sapiens, UniProt O00748); enzyme activity; inhibitor).
COc1ccc(-c2cc(C(N)=O)ncc2OCc2noc(C)n2)c(F)c1 gave an IC50 of over 10 µM (GRM3; ion flux; antagonist).
CCN(CC)CCOc1ccc2c(c1)C(=O)c1cc(OCCN(CC)CC)ccc1-2 gave an IC50 of over 50 µM (Cholinesterase (BCHE, Homo sapiens, UniProt P06276); enzyme activity; inhibitor).
The IC50 of O=C(O)C1=CC(=C(c2ccc(O)c(C(=O)O)c2)c2ccc(O)c(C(=O)O)c2)C=CC1=O is reported as 0.176 µM (TPR; enzyme activity; inhibitor; absorbance).
With COc1ccc(C2=NN(C3CCCCCC3)C(=O)[C@@H]3CC=CC[C@H]23)cc1-c1ccc(C(N)=O)cc1 (relative stereo) the IC50 was over 10 µM (Dual specificity calcium/calmodulin-dependent 3',5'-cyclic nucleotide phosphodiesterase 1B; enzyme activity; inhibitor).
With COc1cc(/C=C2\SC(=O)NC2=O)cc(F)c1OCCNc1nc2c(cnn2C2CCCC2)c(=O)[nH]1 the IC50 was 0.0151 µM (Dual specificity calcium/calmodulin-dependent 3',5'-cyclic nucleotide phosphodiesterase 1B; enzyme activity; inhibitor).
CC(C)Cc1sc(N)nc1-c1ccc(P(=O)(O)O)o1 has an IC50 of 0.3 µM (Fructose-1,6-bisphosphatase 1; enzyme activity; inhibitor).
The IC50 of CCN(CC)CCn1c(=N)n(CC(O)c2ccc(Cl)c(Cl)c2)c2ccccc21 (stereo not drawn) is reported as at most 10 µM (TPR; enzyme activity; inhibitor).
O=C(Oc1cc(O)cc2c1C[C@@H](OC(=O)c1cc(O)c(O)c(O)c1)[C@@H](c1cc(O)c(O)c(O)c1)O2)c1cc(O)c(O)c(O)c1 gave an IC50 of 0.02 µM (PTPN12; enzyme activity; inhibitor).
With COc1cccc(C2c3c(ncn(-c4ccncc4)c3=N)Oc3ccc4ccccc4c32)c1 (stereo not drawn) the IC50 was 19.4 µM (NPSR1; cAMP; antagonist; TR-FRET).
The IC50 of CSc1ccc(/C=C2/C(C)=C(CC(=O)O)c3cc(F)ccc32)cc1 is reported as over 100 µM (Dual specificity calcium/calmodulin-dependent 3',5'-cyclic nucleotide phosphodiesterase 1B; enzyme activity; inhibitor).
COc1ccc(-c2cc(C(N)=O)ncc2OCc2ccn(C)n2)c(F)c1 has an IC50 of over 10 µM (GRM3; ion flux; antagonist).
O=C(Nc1ccn(Cc2ccc(O)cc2C(F)(F)F)n1)c1c(F)cccc1F gave an IC50 of over 10 µM (Short transient receptor potential channel 3 (TRPC3, Homo sapiens, UniProt Q13507); ion current; inhibitor).
The IC50 of Fc1ccc(C(c2ccc(F)cc2)c2nnnn2CCCCN2CCC(Cc3ccc(Cl)c(Cl)c3)CC2)cc1 is reported as 0.521 µM (SLC6A2; transporter uptake; inhibitor).
C1CNCCN1 has an IC50 of over 100 µM (TPR; enzyme activity; inhibitor; absorbance).
The IC50 of Clc1ccc(C(c2ccccc2)c2nnnn2CCCCN2CCC(CCCc3ccccc3)CC2)cc1 (stereo not drawn) is reported as 0.232 µM (SLC6A2; transporter uptake; inhibitor).
The IC50 of COc1ccc(-c2cc(C(N)=O)ncc2OCc2ccnc(C)c2)c(F)c1 is reported as over 10 µM (GRM3; ion flux; antagonist).
For Fc1ccc(C(c2ccc(F)cc2)c2nnnn2CCCCN2CCC(c3ccccc3)CC2)cc1, the IC50 was 0.675 µM (SLC6A2; transporter uptake; inhibitor).
For CN1CCN(c2ccc(Nc3ncc4cc(C#N)c(=O)n(C5CCCC5)c4n3)cc2)CC1, the IC50 was 1.53 µM (Fibroblast growth factor receptor 4 (FGFR4, Homo sapiens, UniProt P22455); enzyme activity; inhibitor).
With O=C(O)c1cc(O)c2c(c1)[C@H]([C@H]1c3cc(C(=O)O)cc(O)c3C(=O)c3c(O[C@@H]4O[C@H](CO)[C@@H](O)[C@H](O)[C@H]4O)cccc31)c1cccc(O[C@@H]3O[C@H](CO)[C@@H](O)[C@H](O)[C@H]3O)c1C2=O the IC50 was 0.2 µM (PTPN12; enzyme activity; inhibitor).
Cc1cnc(-c2ccc(-c3ccc(NC(=O)Nc4c(F)cc(F)cc4F)cc3F)c3c2C(=O)NC3)[nH]1 has an IC50 of 0.0433 µM (Serine/threonine-protein kinase 10 (STK10, Homo sapiens, UniProt O94804); enzyme activity; inhibitor).
With CN[C@H]1CC[C@@H](c2ccc(Cl)c(Cl)c2)c2ccccc21 the IC50 was 55 µM (PTPN12; enzyme activity; inhibitor; fluorescence).
With N=c1c2c(ncn1-c1ccccc1)Oc1ccc3ccccc3c1C2c1ccc2c(c1)CCO2 (stereo not drawn) the IC50 was 3.07 µM (NPSR1; cAMP; antagonist; TR-FRET).
The IC50 of COc1ccc2nc(/N=C3/NC(=O)C(=Cc4ccc(Cl)cc4)S3)sc2c1 is reported as 18.3 µM (Aldo-keto reductase family 1 member A1; enzyme activity; inhibitor; absorbance; pH 7.2).
CCN(CC)CCn1c(=N)n(CCOc2ccccc2)c2ccccc21 has an IC50 of at most 10 µM (TPR; enzyme activity; inhibitor).
The IC50 of COc1ccc(-c2cc(C(N)=O)ncc2OCc2cnc(OC)nc2)c(F)c1 is reported as over 10 µM (GRM3; ion flux; antagonist).
For NCCCc1ccccc1, the IC50 was over 100 µM (TPR; enzyme activity; inhibitor; absorbance).
For COc1ccc(-c2cc(C(N)=O)ncc2OCc2ccnc(OC)c2)c(F)c1, the IC50 was over 10 µM (GRM3; ion flux; antagonist).
O=P(O)(O)OC[C@H]1O[C@@](CO)(OP(=O)(O)O)[C@@H](O)[C@@H]1O has an IC50 of 1.52 µM (Fructose-1,6-bisphosphatase 1 (Mus musculus, UniProt Q9QXD6, G27P); enzyme activity; inhibitor).
With N=c1c2c(ncn1Cc1ccccc1)Oc1ccc3ccccc3c1C2c1ccccc1 (stereo not drawn) the IC50 was 3.07 µM (NPSR1; cAMP; antagonist; TR-FRET).
ClCCOC1c2ccccc2CCc2ccccc21 has an IC50 of 29.7 µM (TPR; enzyme activity; inhibitor; absorbance).
For COc1cccc(C2c3c(ncn(-c4cccc(C#N)c4)c3=N)Oc3ccc4ccccc4c32)c1 (stereo not drawn), the IC50 was 19.4 µM (NPSR1; cAMP; antagonist; TR-FRET).
The IC50 of COc1ccc2nc(/N=C3/NC(=O)C(=Cc4ccc(O)c(OC)c4)S3)sc2c1 is reported as 0.61 µM (Aldo-keto reductase family 1 member A1; enzyme activity; inhibitor; absorbance; pH 7.2).
O=C1c2ccccc2C(=O)c2c(O)c(O)cc(O)c21 gave an IC50 of 5 µM (PTPN12; enzyme activity; inhibitor).
COc1cccc(C2c3c(ncn(-c4ccccn4)c3=N)Oc3ccc4ccccc4c32)c1 (stereo not drawn) has an IC50 of 5.51 µM (NPSR1; calcium signal; antagonist).
For COc1ccc(-c2nsc(NC(=O)[C@@H]3C[C@H]3C)c2C)cc1, the IC50 was over 12.5 µM (GRM3; calcium signal; antagonist).
For COc1cccc(C2c3c(ncn(-c4ccccc4-c4ccccc4)c3=N)Oc3ccc4ccccc4c32)c1 (stereo not drawn), the IC50 was 38.7 µM (NPSR1; cAMP; antagonist; TR-FRET).
For Clc1ccc(C(c2ccccc2)c2nnnn2CCCCN2CCC(Cc3ccc(Cl)c(Cl)c3)CC2)cc1 (stereo not drawn), the IC50 was 0.78 µM (SLC6A2; transporter uptake; inhibitor).
The IC50 of O=S(=O)(Nc1nc2cc(Cl)ccc2o1)c1cc(Cl)ccc1Cl is reported as 4.58 µM (Fructose-1,6-bisphosphatase 1; enzyme activity; inhibitor).
COc1ccc2nc(/N=C3/NC(=O)C(=Cc4cc(I)c(O)c(OC)c4)S3)sc2c1 gave an IC50 of over 50 µM (Aldo-keto reductase family 1 member A1; enzyme activity; inhibitor; absorbance; pH 7.2).
N=c1n(CCOc2ccccc2)c2ccccc2n1CCN1CCCCC1 gave an IC50 of at most 10 µM (TPR; enzyme activity; inhibitor).
Cc1ccc(C(=O)Nc2ccc(S(=O)(=O)O)c3cc(S(=O)(=O)O)cc(S(=O)(=O)O)c23)cc1NC(=O)c1cccc(NC(=O)Nc2cccc(C(=O)Nc3cc(C(=O)Nc4ccc(S(=O)(=O)O)c5cc(S(=O)(=O)O)cc(S(=O)(=O)O)c45)ccc3C)c2)c1 has an IC50 of 27 µM (PTPN12; enzyme activity; inhibitor; fluorescence).
c1ccc(CCC2CCN(CCCCn3nnnc3C(c3ccccc3)c3ccccc3)CC2)cc1 has an IC50 of 0.274 µM (SLC6A2; transporter uptake; inhibitor).
